AI-2 QS modul – modulators of Vibrio harveyi AI-2 quorum sensing system; activity change, % at 7.5 µM; Vibrio harveyi JMH597 AI-2 luminescence/OD600 ratio, 9 h; stronger effect = lower value; strain lacks LuxN and CqsS sensors; 0 = neutral-control median; actives 0.4% (n = 300,000); in the data active means activity change below about -75%, passing the limit was not always enough;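 further: luminescence divided by OD600 gain over 9 h not by final OD600 alone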
CAL PDZ FP-1 – inhibitors of human CAL PDZ peptide binding; Q9HD26; inhibition, % at 20 µM; actives 0.02% (n = 330,000); purified CAL PDZ, TMR-peptide fluorescence polarization, 1 h;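 active means highest replicate inhibition of at least 40%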
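System: purified tagged CAL PDZ domain construct (CerCALP). Schedule: 1 h incubation at room temperature before polarization reading. Medium: 25 mM sodium phosphate pH 7.4, 150 mM NaCl, TCEP, IgG, Thesit. Read-out: percent inhibition from loss of millipolarization. Measured by: FP readout, S and P plane fluorescence. Probe or stimulus: fluorescent TMR peptide probe.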
ARNT TACC3 PPI – disruptors of human ARNT/TACC3 interaction | inhibition, % at 9.99 µM | AID 623870 | actives 0.66% (n = 390,000) | AlphaScreen His-ARNT PAS-B/GST-TACC3 binding, luminescence; TACC3 fragment carries E629A point mutation | Q9Y6A5;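 active means mean inhibition of replicates at least 50% and at least half of replicates each reaching 50%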
Rce1 inhib – yeast Ras-converting enzyme inhibition | Q03530 | calls only | actives 0.27% (n = 290,000) | yeast membranes, quenched prenylated peptide cleavage fluorescence | AID 2563;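 active means fall in fluorescence gain of 50% or more versus controls, with final raw signal at or below 3038400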
Target sequence (Q03530 whole entry, looked up): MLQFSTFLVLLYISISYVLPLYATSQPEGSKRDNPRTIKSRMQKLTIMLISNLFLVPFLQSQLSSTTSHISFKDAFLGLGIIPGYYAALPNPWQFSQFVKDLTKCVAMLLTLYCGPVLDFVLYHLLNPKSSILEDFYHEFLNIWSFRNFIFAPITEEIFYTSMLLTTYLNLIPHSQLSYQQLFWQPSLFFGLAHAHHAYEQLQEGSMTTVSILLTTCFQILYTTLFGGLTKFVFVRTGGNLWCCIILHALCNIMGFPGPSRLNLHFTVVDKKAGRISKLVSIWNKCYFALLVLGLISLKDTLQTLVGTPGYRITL
CAL PDZ FP-2 – blocks peptide binding to the human CAL PDZ domain; purified CAL PDZ, TMR-peptide fluorescence polarization, 1 h; inhibition, % at 24.9 µM; actives 0.92% (n = 300,000);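 active means mean inhibition of at least 30% with at least half of replicates also reaching 30%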
Of the large screens only hits and unclear results are named; the others gave an inactive call. In the library only some 1.7% were active in any assay of this set; here they are far more common.

O=C(Nn1cc(C(=O)Nc2ccccc2F)c2ccccc2c1=O)c1cnccn1	ARNT TACC3 PPI 60
COc1cccc(/C=C/C2=CC(C)(C)NC(=S)N2)c1	none
CCCCCN1CSC(=S)N(Cc2ccccc2)C1	CAL PDZ FP-2 46
CCOc1ccc(N(Cc2ccc(OC)cc2)C(=O)c2ccco2)cc1	Rce1 inhib active
O=c1[nH]c(=S)ccn1C1OC(CO)C(O)C1O (centres undefined)	AI-2 QS modul -90.7
CC(C)CC(=O)Nc1nnc(CCc2ccccc2)s1	none
O=C(NCC[C@H]1CC[C@@H](NC(=O)C2CCCC2)[C@H](CO)O1)c1ccc(F)cc1	none (no result: AI-2 QS modul, CAL PDZ FP-1, Rce1 inhib, CAL PDZ FP-2)
S=c1[nH]nc(-c2ccccn2)n1/N=C/c1cccc2ccccc12	ARNT TACC3 PPI 56
COc1ccc(/C=C/C(=O)NC2CCCCC2C)cc1 (centres undefined)	none
COc1cc(OCC(=O)NC(C)C)cc2c1C(=O)O[C@@H](C)CCCC(=O)CCCCC2	CAL PDZ FP-2 46 (no result: CAL PDZ FP-1)
CCC(C)C(NC(=O)C(C)NC(=O)CNC(=O)CNC(=O)OCc1ccccc1)C(=O)OC (centres undefined)	CAL PDZ FP-2 47
COc1cc(NC(=O)C/C(C)=N/NC(=O)c2cccc(O)c2)c(OC)cc1Cl	Rce1 inhib active
CC(/C=N/n1c(-c2ccccn2)n[nH]c1=S)=C\c1ccccc1	none (no result: CAL PDZ FP-1, ARNT TACC3 PPI, CAL PDZ FP-2)
S=c1[nH]nc(-c2ccccn2)n1/N=C/c1c(Cl)cccc1Cl	ARNT TACC3 PPI 79
CCn1c2ccccc2c2cc(/C=N/NC(=O)c3cc(O)cc(O)c3)ccc21	Rce1 inhib active
CC(C#N)On1c(SC(C)C#N)nc2ccccc2c1=O (centres undefined)	none (no result: Rce1 inhib, CAL PDZ FP-2)
O=c1ccc(-c2nc3ccccc3n2Cc2ccc(Cl)cc2)c[nH]1	CAL PDZ FP-2 41.2 (no result: CAL PDZ FP-1)
COc1ccc(C=O)cc1OC(=O)N1CCOCC1	none
Cc1ccccc1Cn1c(O)c(N=NC(=S)Nc2ccccc2F)c2ccccc21	none (no result: CAL PDZ FP-2)
Cc1ccc(NC(=S)N(CCN2CCOCC2)Cc2cc3cc4c(cc3[nH]c2=O)OCCO4)cc1	none
CCOc1ccc(-n2ccnc(SCC(=O)NC3CCCC3)c2=O)cc1	Rce1 inhib active
Cc1cccc(/C(N)=N/OC(=O)c2cccs2)c1	CAL PDZ FP-2 53.1
COC(=O)c1ccccc1NC(=O)C1CCN(C(=O)c2cc(OC)cc(OC)c2)CC1	CAL PDZ FP-2 115
CC(C)C(C(=O)Nc1ncn[nH]1)N1C(=O)c2ccccc2C1=O (centres undefined)	ARNT TACC3 PPI 35.5
COc1cc2c(C#N)c(N3CCCCC3)nc(N)c2c(N)n1	Rce1 inhib active (no result: ARNT TACC3 PPI)
O=C(NCCc1ccccc1C(F)(F)F)C1CCC(=O)N(CCCN2CCCC2=O)C1 (centres undefined)	CAL PDZ FP-2 52
N#CCCn1nc(-c2ccc(Cl)cc2)cc1Nc1ccccc1NC(=O)C(F)(F)F	none
CN(Cc1ccccc1)C(=O)COC(=O)c1cncc(Br)c1	none (no result: CAL PDZ FP-2)
CCOC(=O)N1CCN(Cc2nc(-c3ccccc3)no2)CC1	none
Cc1ccccc1CC(=O)NC1CCCc2ccccc21 (centres undefined)	none
CC(=O)NC(C)c1cc(F)c2cccnc2c1O (centres undefined)	ARNT TACC3 PPI 74.5 (no result: AI-2 QS modul, Rce1 inhib)
CC(NNC(=S)N1CCN(c2ccccn2)CC1)c1nccc2ccccc12 (centres undefined)	ARNT TACC3 PPI 63.4 (no result: AI-2 QS modul, Rce1 inhib)
Cc1c(C)c2ccc(OC(C)C(=O)NC3CC(C)(C)NC(C)(C)C3)cc2oc1=O (centres undefined)	none
S=C(N/N=C/c1ccc(Br)cc1)N1CCCCC1	ARNT TACC3 PPI 38
CCOC(=O)N1CCN(c2c(NCc3cccs3)c(=O)c2=O)CC1	none (no result: CAL PDZ FP-2)
Clc1ccc(-c2ccc(CNCc3ccccn3)o2)cc1	ARNT TACC3 PPI 73
Cc1[nH]c(=O)[nH]c(=O)c1/C=N/NC(=O)CCCCCNC(=O)OC(C)(C)C	none
C[C@@H]1CN([C@@H](C)CO)C(=O)c2cccc(NC(=O)C3CC3)c2O[C@H]1CN(C)C(=O)Nc1ccccc1	none (no result: AI-2 QS modul, CAL PDZ FP-1, Rce1 inhib, CAL PDZ FP-2)
CC(C)c1ccc(NS(=O)(=O)c2ccc3c(c2)NC(=O)CO3)cc1	AI-2 QS modul -84.8
CC1CC(C)CN(C(=O)C2CCCN(c3ncnc4c3nc3n4CCCCC3)C2)C1 (centres undefined)	AI-2 QS modul -76
CN(Cc1cccc(F)c1)C(=O)C1CC(=O)N(c2ccc3c(c2)OCCO3)C1 (centres undefined)	CAL PDZ FP-2 40.2 (no result: AI-2 QS modul, Rce1 inhib)
Cc1cccc2[nH]c3c(N4CCC5(CC4)OCCO5)ncnc3c12	Rce1 inhib active (no result: CAL PDZ FP-2)
NC(=S)N/N=C/c1ccccc1OC(=O)c1cc2ccccc2oc1=O	ARNT TACC3 PPI 50.9
O=c1c2ccccc2nc(SCc2ccccc2F)n1C1CCCC1	ARNT TACC3 PPI 46.6
N#Cc1c(C#N)c(O)c2ccccc2c1O	none
O=C(O)c1ccccc1C(=O)N1CCN(c2ncccn2)CC1	none (no result: CAL PDZ FP-1, ARNT TACC3 PPI)
COc1cc(C(=O)NCCSc2ccc(Br)cc2)cc(OC)c1OC	none
COC(=O)c1ccc(S(=O)(=O)NCCc2ccccc2OC)n1C	CAL PDZ FP-2 69
CCC(=O)NC(c1cccs1)c1cc([N+](=O)[O-])c2cccnc2c1O (centres undefined)	ARNT TACC3 PPI 70.7
CCn1nc(C(=O)NNS(=O)(=O)c2ccc(C)cc2)c2ccccc2c1=O	ARNT TACC3 PPI 68 (no result: AI-2 QS modul, Rce1 inhib)
O=C(COc1ccccc1)Nc1nnc(-c2ccccc2Cl)o1	AI-2 QS modul -79.0
Cc1ccc(C(=O)NC(=S)NNC(=O)c2ccccc2O)cc1	none
C#CCOCCOCCOCCNc1nc(N2CCN(C(=O)CCCCCCCCCCNC(=O)[C@@H](CCC(=O)O)n3cc(CCCCCN)nn3)CC2)nc(N2CCN(C(=O)CCCCCCCCCCNC(=O)[C@H]([C@@H](C)CC)n3cc(CCCCCN)nn3)CC2)n1	ARNT TACC3 PPI 49 (no result: AI-2 QS modul, Rce1 inhib)
Cc1nn2c(NCCN(C)C)c3c(nc2c1-c1ccccc1)CCCC3	Rce1 inhib active (no result: CAL PDZ FP-2)
COc1ccccc1-c1cnc2c(c1)C(=O)N([C@H](C)CO)C[C@H](C)[C@@H](CN(C)Cc1cccnc1)O2	none (no result: AI-2 QS modul, CAL PDZ FP-1, Rce1 inhib, CAL PDZ FP-2)
C[C@@H]1CN([C@H](C)CO)C(=O)c2cccc(NS(=O)(=O)c3cccs3)c2O[C@H]1CN(C)Cc1ccncc1	none (no result: AI-2 QS modul, CAL PDZ FP-1, Rce1 inhib, CAL PDZ FP-2)
CCOc1c(Cl)cc(CNCc2ccccn2)cc1OC	ARNT TACC3 PPI 49
Cc1c(CC(=O)N[C@@H](C)C(=O)O)c(=O)oc2c(C)c3occ(-c4ccccc4)c3cc12	ARNT TACC3 PPI 75.7
Fc1ccc2c(c1)C1OCCCC1C(c1ccccc1)N2 (centres undefined)	none
S=c1[nH]nc(-c2ccccn2)n1/N=C/c1ccccc1	ARNT TACC3 PPI 57 (no result: CAL PDZ FP-2)
Cc1cccc(NC(=O)CCNC(=O)c2ccc(Br)cc2)c1	CAL PDZ FP-2 47

Screening results: PubChem BioAssay, Broad Institute
